Rce1 inh = blocks yeast Ras-converting enzyme; yeast membranes, quenched prenylated peptide cleavage fluorescence; calls only; Q03530; hit rate 0.27% among 290,000;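 active means fall in fluorescence gain of 50% or more versus controls, with final raw signal at or below 3038400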
NadD inh = blocks S. aureus nicotinate mononucleotide adenylyltransferase; inhibition, % at 20 µM; purified NadD enzyme, colorimetric absorbance read-out; hit rate 0.78% among 360,000; in the data active means inhibition above about 26%
Pemphigus Ab inh = inhibitors of pemphigus antibody binding to human desmoglein-3; P32926; AID 588358; hit rate 0.48% among 310,000; DSG3-coupled beads, scFv-anti-DSG3-GFP binding, flow cytometry; stronger effect = lower value; binding (percent of control), % at 10 µM;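 active means binding more than 3 SD below its plate's average and above zero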
Target sequence (P32926 whole entry, looked up): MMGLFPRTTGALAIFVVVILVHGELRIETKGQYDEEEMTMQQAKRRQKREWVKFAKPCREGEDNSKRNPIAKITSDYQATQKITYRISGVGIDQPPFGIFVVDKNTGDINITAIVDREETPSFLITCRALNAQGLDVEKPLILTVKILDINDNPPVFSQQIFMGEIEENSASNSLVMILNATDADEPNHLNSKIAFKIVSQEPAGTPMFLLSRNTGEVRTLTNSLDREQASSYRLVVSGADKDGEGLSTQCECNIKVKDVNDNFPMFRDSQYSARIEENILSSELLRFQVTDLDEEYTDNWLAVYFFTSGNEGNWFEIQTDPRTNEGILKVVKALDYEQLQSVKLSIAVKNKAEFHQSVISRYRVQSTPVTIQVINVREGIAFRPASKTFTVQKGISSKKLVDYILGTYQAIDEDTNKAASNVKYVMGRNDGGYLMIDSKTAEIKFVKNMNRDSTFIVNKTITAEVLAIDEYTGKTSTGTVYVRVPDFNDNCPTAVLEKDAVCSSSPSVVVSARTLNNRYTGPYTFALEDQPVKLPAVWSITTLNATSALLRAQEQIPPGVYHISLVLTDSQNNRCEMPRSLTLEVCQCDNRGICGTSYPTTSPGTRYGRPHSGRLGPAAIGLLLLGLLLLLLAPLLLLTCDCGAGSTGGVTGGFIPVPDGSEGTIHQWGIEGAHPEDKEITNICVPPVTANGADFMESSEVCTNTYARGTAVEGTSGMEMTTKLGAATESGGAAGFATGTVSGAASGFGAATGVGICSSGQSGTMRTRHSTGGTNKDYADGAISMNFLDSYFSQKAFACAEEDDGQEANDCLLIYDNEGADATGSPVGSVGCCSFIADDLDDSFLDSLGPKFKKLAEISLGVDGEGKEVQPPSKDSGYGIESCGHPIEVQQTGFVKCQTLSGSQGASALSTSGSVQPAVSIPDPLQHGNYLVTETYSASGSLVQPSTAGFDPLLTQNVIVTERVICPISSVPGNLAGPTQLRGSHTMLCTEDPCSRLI
core dimer inh = blocks dimerization of HCV core protein. TR-FRET GST/Flag-core106 dimerization, 1536-well. hit rate 0.33% among 300,000. inhibition, % at 5 µM. AID 1899;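 active means inhibition above the mean of all tested compounds plus 3 SD, set per screening campaign, cut at about 45% in these data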
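Material: GST/Flag-tagged HCV core106 proteins. Incubation: 4 h, 22.5 °C incubation. Read-out basis: inhibition (%) from 671 over 617 nm ratio. Measured by: TR-FRET, excitation 340 nm, emission 617 and 671 nm.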
TbMetRS inhib = Trypanosoma brucei MetRS inhibition; inhibition, % at 11.9 µM; purified T. brucei MetRS, ATP depletion, Kinase-Glo luminescence; hit rate 0.4% among 360,000;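 active means inhibition above a per-plate cutoff of the control wells' mean inhibition plus 3 SD, cut at about 5.5% in these data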
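Assay system: T. brucei methionyl-tRNA synthetase, purified | Medium: HEPES buffer with MgCl2, KCl, DTT, spermine, BSA, pyrophosphatase | Compound: 11.9 µM single point | Incubation: 15 min enzyme-compound preincubation, 2 h reaction, 10 min detection, 25 °C | Measured by: Kinase-Glo luciferase luminescence reporting remaining unconsumed ATP | Measure: % inhibition normalized to control-well medians | Replication: Singlicate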
Large screens that a line does not name were inactive. Shown are actives, neighbours in structure and some others; about 1.9% of the full set was active somewhere.

COc1cccc(NS(=O)(=O)c2ccc3c(c2)C2C=CCC2C(c2ccc(C(=O)O)cc2)N3)c1 (configuration not stated)	none
COCCN(CC(=O)Nc1cccc(C)c1)S(=O)(=O)c1ccc(S(=O)(=O)N2CCCC2)cc1	Pemphigus Ab inh -25
O=C(NCC(=O)N1CCN(S(=O)(=O)/C=C/c2ccccc2)CC1)c1ccccc1F	none
CCN(CC(=O)Nc1c(F)cccc1F)C(=O)c1ccc2c(c1)NC(=O)C(C)S2 (configuration not stated)	none
Cc1c(-c2ccc(F)cc2)nc(N)c(C#N)c1-c1cccs1	none (no result: Pemphigus Ab inh)
COc1ccc(/C=N/NC(=O)c2[nH]c3ccc(C)cc3c2-c2ccccc2)c(C(=O)O)c1OC	Rce1 inh active
COc1ccc(C2CC(c3ccc4ccccc4c3)=NN2C(=O)CNC2CCCCC2)cc1 (configuration not stated)	Rce1 inh active
CC(=O)c1sc2nc(CSc3nnnn3-c3ccccc3)[nH]c(=O)c2c1C	core dimer inh 73.7
CCC1=Nc2cc(C(=O)NCc3ccco3)ccc2Sc2ccc(Cl)cc21	core dimer inh 59
COc1ccc(NC(=S)NNc2ccc(S(=O)(=O)Nc3ccccc3C(=O)O)cc2[N+](=O)[O-])cc1	none
COc1ccc(N2CCN(C(=O)c3ccc4c(c3)NC(=O)C(CSCc3ccc(C)cc3)N4)CC2)cc1 (configuration not stated)	core dimer inh 64 (no result: NadD inh, Pemphigus Ab inh, TbMetRS inhib)
O=C(NCc1ccccc1Cl)c1ccc2c(c1)SC1=NS(=O)(=O)CCN12	none
O=C(C1CCCN(S(=O)(=O)c2cccc3nsnc23)C1)N1CCc2ccccc2C1 (configuration not stated)	none
Cn1c(SCC(=O)NC2CCCCC2)nnc1-c1cc2cc(Cl)ccc2o1	Pemphigus Ab inh 63.6
COc1ccc(-c2oc(NC(=O)c3ccc(C)cc3)c(C#N)c2-c2ccc(OC)cc2)cc1	core dimer inh 59.9
CCCCCCN(C(=O)CCCCCN1C(=O)NC(c2ccc(-c3ccccc3)cc2)C(C(=O)OCc2ccccc2)=C1C)C(C(=O)NCCCC)c1ccc(OCC(=O)OC)cc1 (configuration not stated)	none (no result: NadD inh, Pemphigus Ab inh, TbMetRS inhib)
Cc1cc(-c2ccc(Cl)cc2)n2nc(N)nc2n1	Pemphigus Ab inh 75
CCn1c(=O)c(-c2ccccc2)c(O)c2ccccc21	Rce1 inh active
CC(=O)Nc1ccc(S(=O)(=O)N2CCC(C(N)=O)(N3CCCCC3)CC2)cc1	Pemphigus Ab inh 38.4
CCCCn1c(=O)c(-c2ccccc2)c(O)c2ccccc21	Rce1 inh active (no result: Pemphigus Ab inh)
CCOc1ccc2[nH]c(=O)c(CN(Cc3cccs3)Cc3nnnn3C(C)(C)C)cc2c1	none
O=C(Nc1ncnc2c1C(c1ccccc1)c1c(ccc3ccccc13)O2)c1ccccc1 (configuration not stated)	none (no result: Rce1 inh, core dimer inh)
COc1ccc(-c2cc(C(=O)N3CCCC3)c3ccccc3n2)cc1	none
COc1ccccc1CNc1nc(-c2cc(C)n(C)c2C)cs1	NadD inh 30 (no result: Rce1 inh, core dimer inh)
CCCC1=NN2C(=N)/C(=C\c3cc(C)n(Cc4ccccc4)c3C)C(=O)N=C2S1	none
CCOC(=O)C1(C)CCN1C(=O)c1cc(-c2ccc(Cl)cc2)oc1C (configuration not stated)	none (no result: Rce1 inh, Pemphigus Ab inh, core dimer inh)
COc1cccc(NC(=O)CSCC(=O)O)c1	none
Cc1nnsc1SCCNC(=O)c1c(F)cccc1F	none
Cc1nn(-c2ccccc2)c(C)c1-c1cc(C(=O)N/N=C/c2ccc(O)cc2)[nH]n1	Pemphigus Ab inh 58
COc1cccc(C2CC(c3ccc(Cl)cc3Cl)n3nc(N)nc3N2)c1 (configuration not stated)	none
CC1=NN(c2ccccc2)C(=O)/C1=C\c1ccc(Oc2ccc([N+](=O)[O-])cc2[N+](=O)[O-])cc1	NadD inh 30, core dimer inh 61
COc1ccc(C#Cc2c(-c3ccsc3)oc3ccc(N4CCOCC4)cc23)cc1	none
O=C(c1ccco1)N1CCN(C(=O)c2cc(-c3ccccc3)nc3ccccc23)CC1	none (no result: Pemphigus Ab inh)
COc1ccccc1CNC(=O)CSc1ccc(-c2ccccn2)nn1	core dimer inh 55.9
CCOC(=O)C1=C(N)n2c(s/c(=C\c3cccnc3)c2=O)=C(C(=O)OC)C1c1cccnc1 (configuration not stated)	Pemphigus Ab inh 88
O=C(N/N=C/C=C/c1ccco1)/C(=C/c1ccccc1)NC(=O)c1ccccc1	core dimer inh 47
CCOC(=O)c1c(/N=C/c2ccc(C)cc2O)sc2c1CCN(C)C2	none
O=C(/C=C/c1cccs1)NC1CCS(=O)(=O)C1 (configuration not stated)	none (no result: Pemphigus Ab inh)
O=C(O)c1ccccc1NCCO	Rce1 inh active
CCOC(=O)c1sc2nc(CC(C)C)c3c(c2c1N)CCC3	Pemphigus Ab inh -12
CC(C)C[C@@H](CN1CCC[C@@H]1CN1C(=O)C(=O)NC[C@@H]1Cc1ccccc1)N1C[C@H](Cc2ccc(O)cc2)N(CC2CCCCC2)C(=O)C1=O	none (no result: Rce1 inh, core dimer inh)
Cc1[nH]c(=O)nc(SCc2ccc(Cl)c(Cl)c2)c1C#N	none
CCCCNS(=O)(=O)c1ccc2nc(SCC(N)=O)[nH]c2c1	none
c1ccc(Nc2nc(-c3ccncc3)nc3ccccc23)cc1	none
CCOP(=O)(OCC)C(C#N)=C1SCN(c2ccccc2)CS1	core dimer inh 89.9
O=C(N=Nc1c(O)[nH]c2ccc([N+](=O)[O-])cc12)c1cc(-c2ccccc2Cl)nc2ccccc12	core dimer inh 47
CC1(C)OC(=O)C(=CNCC(O)c2ccccc2)C(=O)O1 (configuration not stated)	none
N#C/C(=C\c1coc2ccccc2c1=O)C(N)=S	none
Cc1ccc(CCNC(=O)CCS(=O)(=O)c2ccc3nc(C)sc3c2)cc1	Pemphigus Ab inh -10.9
O=C(Nc1ccc(F)c(F)c1)c1ccccc1	none (no result: Rce1 inh)
CCC1CCCCN1C(=O)NC(=O)c1ccccc1 (configuration not stated)	Rce1 inh active (no result: Pemphigus Ab inh)
C=CCNCC(=O)N1N=C(c2ccc3ccccc3c2)CC1c1ccc(OC)cc1 (configuration not stated)	none
Cc1ccc(/C=N/NC(=O)c2nnn(-c3nonc3N)c2CNc2ccccc2)cc1	none
O=C(O)CSc1nc2sc3c(c2c(=O)n1-c1ccccc1)CCC3	none
Cc1ccc(S(=O)(=O)Oc2ccccc2N2C(=O)C3C4CCC(C4)C3C2=O)cc1 (configuration not stated)	none (no result: Rce1 inh)
COCCN(C(=O)CCC(=O)Nc1cccnc1)C(C(=O)NC1CCCCC1)c1ccccc1 (configuration not stated)	Pemphigus Ab inh 82
CCc1nc(SCc2ccccc2)n[nH]1	none
Cc1cc(C)cc(N(CC(=O)NC2CCC(C)CC2)S(=O)(=O)c2c(C)noc2C)c1 (configuration not stated)	Pemphigus Ab inh 91 (no result: Rce1 inh)
CCn1c(NCc2cccc(OC)c2OC)nc2ccccc21	none
CCOC(=O)[C@@H]1[C@H]2COc3ccc(Br)cc3[C@@H]2N2C(=O)N(c3cccc(Cl)c3)C(=O)[C@@]12C	none (no result: Rce1 inh, core dimer inh)
CN(Cc1cc2ccccc2[nH]c1=O)S(C)(=O)=O	Pemphigus Ab inh 54
Cc1nnc2ccc(-c3ccc(NS(=O)(=O)c4ccccc4)cc3)nn12	Pemphigus Ab inh 71.2 (no result: Rce1 inh, core dimer inh)
O=C(c1nn2c(C(F)(F)F)cc(-c3cccs3)nc2c1Br)N1CCCc2ccccc21	none
Cc1cccc(-c2nc(=S)c3c(n2Cc2ccco2)CCCC3)c1	core dimer inh 64
Clc1ccc(-n2ncc3c(N4CCCCCC4)ncnc32)cc1	none
O=C1CC(C(=O)Nc2ccc(Cl)cc2)n2ncnc2N1 (configuration not stated)	Pemphigus Ab inh -8.7
Cc1ccc(N2C(=O)[C@@H]3[C@H](C2=O)C2CCCN2[C@@H]3C(=O)c2ccccc2)cc1 (some centres not stated)	core dimer inh 58 (no result: Rce1 inh)
COC(=O)c1ccc(C2C(Oc3ccccc3)C(=O)N2CCc2ccc(F)cc2)cc1 (configuration not stated)	none

Source: PubChem (several laboratories)
